Test results published in ChEMBL document CHEMBL4118027, “Preussilides A-F, Bicyclic Polyketides from the Endophytic Fungus Preussia similis with Antiproliferative Activity” (J Nat Prod, 2017).
In brackets after ≈: the same amount, converted by molar mass. Activity calls are given as the source filed them. No cut-off for these calls is given here.

What was measured:
[1] = system: Wickerhamomyces anomalus; test: Antifungal activity against Pichia anomala DSM 6766 by serial dilution method; type: functional, organism-based
[2] = system: Setaria italica; test: Phytotoxicity against Setaria italica assessed as inhibition of seedling germination at 100 ug/disk; type: functional, organism-based
[3] = system: U2OS; test: Induction of apoptosis in human U2OS cells assessed as tubulin fragmentation up to 10 ug/ml after 18 hrs by flow cytometry; type: functional, cell-based
Procedure, shortened: (§1)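 U2OS were seeded at 7 × 10^5/well in six-well plates and exposed to 5 or 10 μg/mL for 18 h after spreading, with untreated and DMSO mock controls. Cells were trypsinized, fixed in 2% PFA/PBS, then in ice-cold methanol 30 min. Staining: anti-tubulin/anti-lamin antibodies plus RNase A and propidium iodide. Flow cytometry assigned G1, S, G2-M and sub-G1 by DNA content.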

[4] = system: Mycolicibacterium smegmatis; test: Antibacterial activity against Mycobacterium smegmatis ATCC 700084 by serial dilution method; type: functional, organism-based
[5] = system: Bacillus subtilis; test: Antibacterial activity against Bacillus subtilis DSM 10 by serial dilution method; type: functional, organism-based
[6] = system: Rhodotorula glutinis; test: Antifungal activity against Rhodotorula glutinis DSM 10134 by serial dilution method; type: functional, organism-based
[7] = system: Yamadazyma tenuis; test: Antifungal activity against Candida tenuis MUCL 29892 by serial dilution method; type: functional, organism-based
[8] = system: U2OS; test: Cell cycle arrest in human U2OS cells assessed as accumulation at S phase at 10 ug/ml after 18 hrs by propidium iodide staining based flow cytometry (reference value: 19%); type: functional; procedure, shortened: as §1
[9] = system: U2OS; test: Cell cycle arrest in human U2OS cells assessed as accumulation at sub-G1 phase at 5 ug/ml after 18 hrs by propidium iodide staining based flow cytometry (reference value: 0.19%); type: functional; procedure, shortened: as §1
[10] = system: KB 3-1; test: Cytotoxicity against human KB3-1 cells assessed as reduction in cell viability after 5 days by MTT assay; type: functional, cell-based; conditions: KB 3-1, 120 h
Procedure, shortened: (§2)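 MTT viability assay run over 5 days on a panel of eight lines (L929, KB3.1, A431, A549, SKOV-3, PC-3, MCF-7, U2OS). IC50 values were derived.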

[11] = system: U2OS; test: Induction of morphological changes in human U2OS cells assessed as aberrantly sized cells with abnormal small nuclei formation at 0.25 to 5 ug/ml after 24 hrs by DAPI staining based immunofluorescence microscopic method; type: functional, cell-based
Procedure, shortened: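 U2OS in DMEM (4.5 g/L glucose, 10% FBS), 37 °C, 7% CO2, seeded 3 × 10^4/well on fibronectin-coated coverslips and adhered 16 h. Treated 24 h at 0.25, 0.5, 2.5, 5 or 10 μg/mL (diluted from 1 mg/mL DMSO stock), DMSO control. Fixed in 4% PFA/PBS 20 min; anti-α-tubulin (DM1A), phalloidin-Alexa 488 and DNA stain; immunofluorescence imaging.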

[12] = system: A549; test: Cytotoxicity against human A549 cells assessed as reduction in cell viability after 5 days by MTT assay; type: functional, cell-based; conditions: A549, 120 h; procedure, shortened: as §2
[13] = system: Sclerotinia sclerotiorum; test: Antifungal activity against Sclerotinia sclerotiorum DSM 1946 at 100 ug/disk after 5 days by disk diffusion assay; type: functional; conditions: DSM 1946, 120 h, read-out: IZ
Procedure, shortened: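 Disk diffusion on YMG medium seeded with a mycelial suspension of the non-sporulating test fungus. Paper disks carried […] compound. Nystatin at 20 μg/disk was the positive control. Inhibition zone diameter (mm) was read after 5 days.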

[14] = system: U2OS; test: Induction of apoptosis in human U2OS cells assessed as caspase-3/7 cleavage at 10 ug/ml after 18 hrs by caspase-3/7 green reagent based flow cytometry (reference value: 8.04%)
[15] = system: U2OS; test: Induction of nuclear fragmentation in human U2OS cells at 0.25 to 5 ug/ml after 24 hrs by DAPI staining based immunofluorescence microscopic method; type: functional, cell-based
[16] = system: Aspergillus fumigatus; test: Antifungal activity against Aspergillus fumigatus DSM 819 by serial dilution method; type: functional
[17] = system: A-431; test: Cytotoxicity against human A431 cells assessed as reduction in cell viability after 5 days by MTT assay; type: functional, cell-based; conditions: A-431, 120 h; procedure, shortened: as §2
[18] = system: U2OS; test: Cell cycle arrest in human U2OS cells assessed as accumulation at G2/M phase at 5 ug/ml after 18 hrs by propidium iodide staining based flow cytometry (reference value: 24.3%); type: functional; procedure, shortened: as §1
[19] = system: SK-OV-3; test: Cytotoxicity against human SKOV3 cells assessed as reduction in cell viability after 5 days by MTT assay; type: functional, cell-based; conditions: SK-OV-3, 120 h; procedure, shortened: as §2
[20] = system: U2OS; test: Cell cycle arrest in human U2OS cells assessed as accumulation at G1 phase at 10 ug/ml after 18 hrs by propidium iodide staining based flow cytometry (reference value: 50.1%); type: functional; procedure, shortened: as §1
[21] = system: U2OS; test: Induction of apoptosis in human U2OS cells assessed as lamin fragmentation up to 10 ug/ml after 18 hrs by flow cytometry; type: functional, cell-based; procedure, shortened: as §1
[22] = system: U2OS; test: Cytotoxicity against human U2OS cells assessed as reduction in cell viability after 5 days by MTT assay; type: functional, cell-based; conditions: 120 h; procedure, shortened: as §2
[23] = system: Lepidium sativum; test: Phytotoxicity against Lepidium sativum assessed as inhibition of seedling germination at 100 ug/disk; type: functional, organism-based
[24] = system: Candida albicans; test: Antifungal activity against Candida albicans DSM 1665 by serial dilution method; type: functional, organism-based
[25] = system: Mucor plumbeus; test: Antifungal activity against Mucor plumbeus MUCL 49355 by serial dilution method; type: functional
[26] = system: U2OS; test: Cell cycle arrest in human U2OS cells assessed as accumulation at G2/M phase at 10 ug/ml after 18 hrs by propidium iodide staining based flow cytometry (reference value: 24.3%); type: functional; procedure, shortened: as §1
[27] = system: U2OS; test: Cell cycle arrest in human U2OS cells assessed as small cells with reduced nuclear size at 5 ug/ml after 18 hrs by propidium iodide staining based flow cytometry (reference value: 0.19%); type: functional; design: scale not given: the % may be the effect or the level left; procedure, shortened: as §1
[28] = system: U2OS; test: Induction of morphological changes in human U2OS cells at 0.25 to 5 ug/ml after 24 hrs by DAPI staining based immunofluorescence microscopic method
[29] = system: Chromobacterium violaceum; test: Antibacterial activity against Chromobacterium violaceum DSM 30191 by serial dilution method; type: functional, organism-based
[30] = system: L929; test: Induction of nuclear fragmentation in mouse L929 cells at cytotoxic IC50 by DAPI staining based microscopic method; type: functional, cell-based
[31] = system: Staphylococcus aureus; test: Antibacterial activity against Staphylococcus aureus DSM 346 by serial dilution method; type: functional, organism-based
[32] = system: PC-3; test: Cytotoxicity against human PC3 cells assessed as reduction in cell viability after 5 days by MTT assay; type: functional, cell-based; conditions: PC-3, 120 h; procedure, shortened: as §2
[33] = system: U2OS; test: Cell cycle arrest in human U2OS cells assessed as small cells with reduced nuclear size at 10 ug/ml after 18 hrs by propidium iodide staining based flow cytometry (reference value: 0.19%); type: functional; design: scale not given: the % may be the effect or the level left; procedure, shortened: as §1
[34] = system: Schizosaccharomyces pombe; test: Antifungal activity against Schizosaccharomyces pombe DSM 70572 by serial dilution method; type: functional, organism-based
[35] = system: U2OS; test: Cell cycle arrest in human U2OS cells assessed as accumulation at sub-G1 phase at 10 ug/ml after 18 hrs by propidium iodide staining based flow cytometry (reference value: 0.19%); type: functional; procedure, shortened: as §1
[36] = system: U2OS; test: Cell cycle arrest in human U2OS cells assessed as accumulation at G1 phase at 5 ug/ml after 18 hrs by propidium iodide staining based flow cytometry (reference value: 50.1%); type: functional; procedure, shortened: as §1

MIC [16]: 8.3 µg/mL (≈ 20.9 µM)
MIC [25]: 37.5 µg/mL (≈ 94.6 µM)
SMILES: CC(=O)CC1=C(C)C=C2C[C@@H](C)C(=O)[C@@H](C)[C@@H]2[C@H]1/C=C(C)/C=C(C)/C=C/C(=O)O
Activity [1]: inactive
Activity [2]: inactive
Activity [3]: Active
Activity [4]: inactive
Activity [5]: inactive
Activity [6]: inactive
Activity [7]: inactive
Activity [8]: 9.62%
Activity [9]: 1.14%
IC50 [10]: 2.5 µM
Activity [11]: Active
IC50 [12]: 22.9 µM
zone of inhibition at 100 µg/disc [13]: 29 mm
Activity [14]: 5.72%
Activity [15]: Active
IC50 [17]: 10.1 µM
Activity [18]: 19.1%
IC50 [19]: 15.6 µM
Activity [20]: 50.7%
Activity [21]: Active
IC50 [22]: 6.8 µM
Activity [23]: inactive
Activity [24]: inactive
Activity [26]: 10.8%
Activity [27]: 1.96%
Activity [28]: Active
Activity [29]: inactive
Activity [30]: Active
Activity [31]: inactive
IC50 [32]: 18.4 µM
Activity [33]: 25.5%
Activity [34]: inactive
Activity [35]: 21.9%
Activity [36]: 56.3%
